# A selection: hits, their analogues and other compounds. The true share with any hit is near 0.99%.
# NOD2-RIPK2 inh: NOD2-RIPK2 binding disruptors in cells, primary screen, fluorescence, CHO cells, BLA complementation; hit rate 0.38% among 360,000; CCF4 ratio; Receptor-interacting serine/threonine-protein kinase 2 (Homo sapiens), O43353; inhibition, % at 4.98 µM; in the data active = inhibition above about 21%;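 also: 0% = vehicle only and 100% = reference blocker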
# Target sequence (O43353 whole entry, looked up): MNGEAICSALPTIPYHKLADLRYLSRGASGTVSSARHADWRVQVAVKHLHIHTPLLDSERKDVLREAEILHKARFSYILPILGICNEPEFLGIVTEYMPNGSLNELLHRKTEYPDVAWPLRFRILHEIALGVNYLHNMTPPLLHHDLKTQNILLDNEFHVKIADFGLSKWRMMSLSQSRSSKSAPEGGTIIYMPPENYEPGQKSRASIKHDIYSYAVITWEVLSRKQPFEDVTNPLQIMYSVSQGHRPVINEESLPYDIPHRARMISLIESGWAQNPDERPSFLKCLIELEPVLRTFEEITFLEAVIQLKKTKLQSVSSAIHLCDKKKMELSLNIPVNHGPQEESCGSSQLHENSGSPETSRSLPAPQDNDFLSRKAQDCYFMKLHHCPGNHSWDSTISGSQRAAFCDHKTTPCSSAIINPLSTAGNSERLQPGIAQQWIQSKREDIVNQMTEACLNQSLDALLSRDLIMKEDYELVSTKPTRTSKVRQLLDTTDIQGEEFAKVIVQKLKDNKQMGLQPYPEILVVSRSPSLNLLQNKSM
# TLR9-MyD88 inh: inhibitors of TLR9-MyD88 association in cells, primary screen, cell-based, CHO, BLA complementation, fluorescence | hit rate 0.21% among 340,000 | CCF4 FRET ratio | inhibition, % at 4.98 µM;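 active = inhibition above the mean over all tested compounds plus 3 SD, cut at about 21% in these data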;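 also: 0% = DMSO only wells and 100% = clavulanate BLA inhibitor control wells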
# TLR4-MyD88 BLA: inhibitors of TLR4-MyD88 association in cells, primary screen, cell-based, HeLa CL3-4, BLA complementation, FRET ratio; HeLa CL3-4 TLR4/MyD88 BLA complementation; AID 861, 2007; inhibition, % at 8.4 µM; hit rate 0.18% among 200,000; Toll-like receptor 4 (Homo sapiens) + Myeloid differentiation primary response protein …; in the data active = inhibition above about 25%;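 also: 0% = vehicle and 100% = reference inhibitor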
# MT1-MMP act inh: blockers of MT1-MMP proenzyme processing, primary screen, HT1080 RFP-PRO-GFP cells, GFP/RFP fluorescence. Matrix metalloproteinase-14 (Homo sapiens), P50281. GFP/RFP ratio fluorescence, overnight; percent of plate control window, DMSO zero. GFP/RFP ratio change, % at 20 µM. hit rate 0.061% among 360,000. AID 651647, 2012;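 active = GFP/RFP ratio change of at least 30% with cell ATP level not reduced by more than half and red fluorescence within 50% of control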
#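 Assay system – RFP-PRO-GFP reporter HT1080 cells · Compound dosing – single dose of 20 µM compound, 1% DMSO final · Incubation – overnight compound exposure at 37 °C · Measure – GFP/RFP fluorescence ratio · Benchmarks – DMSO wells and RFP-L50D-GFP cells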
# SKN-1 block: suppressors of acrylamide-induced Pgst-4::GFP reporter in worms, primary screen, SKN-1 inhibitor project, whole organism, uHTS, GFP/RFP fluorescence ratio, strain VP596. C. elegans VP596 Pgst-4::GFP/RFP ratio, 24 h. inhibition, % at 21.8 µM. hit rate 0.49% among 360,000;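 active = interference check ratio from 0.5 to 1.5 plus GFP to RFP signal ratio inhibition reaching or exceeding a fixed threshold, cut at about 30% in these data, passing the limit was not always enough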
# The depositor's hits bear a star; / = no result given; ! = a repeat was not active.
SMILES,NOD2-RIPK2 inh,TLR9-MyD88 inh,TLR4-MyD88 BLA,MT1-MMP act inh,SKN-1 block
COCCCN(C(=O)CCOc1ccccc1C)c1c(N)n(Cc2ccccc2)c(=O)[nH]c1=O,-9,-1,/,2,10
Cc1cccc(CC(=O)NCCn2c(C)cc3ccccc32)c1,0,-5,2,14,38*
CCCCCCCCCCCCCCCC[N+](C)(C)CCl,-2,-7,/,-8,38*
CC(=O)N1CC(C)Sc2ccc(S(=O)(=O)NC(C)c3ccccc3)cc21 (stereo not drawn),4,-13,/,-5,-14
COc1ccc(C2Nc3cccc(O)c3C(=O)N2Cc2ccccc2)cc1COc1ccc(NC(C)=O)cc1 (stereo not drawn),-8,/,/,-7,2
O=C(C1CCN(S(=O)(=O)c2c(Cl)cccc2Cl)CC1)N1CCCC1,-7,-1,/,1,35*
CCOC(=O)Nc1nc(-c2ccc(Cl)cc2Cl)cs1,8,-9,3,-1,57*
O=C1N=c2ccccc2=C1c1sc(Nc2cccc(O)c2)nc1O,-1,-15,/,4,34
COc1cc(CCC(=O)OCC(=O)Nc2ccc(F)cc2F)cc(OC)c1OC,-15,-4,/,0,40*
CCc1nc2ccccc2n1CC(=O)N(C(C)CC)C1CCS(=O)(=O)C1 (stereo not drawn),-6,-4,2,-2,47*
c1ccc(OCc2nc3ccccc3s2)cc1,-7,0,-8,0,49*
O=c1c2cc(-c3ccccc3)sc2ncn1/N=C/c1ccco1,-10,2,-11,-2,44*
N#Cc1nc(N2CCOCC2)nc(N2CCOCC2)n1,11,4,11,2,36*
Clc1ccccc1/C=C/c1ccnc2ccccc12,0,11,/,-4,35*
O=[N+]([O-])c1ccccc1N(S(=O)(=O)c1ccccc1)S(=O)(=O)c1ccccc1,9,5,/,-4,4
Cc1ccc(/C(N)=N/OC(=O)c2ccco2)cc1,0,15,8,0,85*
CC(C)(C)c1ccc(C(=O)NCCCNC(=O)c2ccccn2)cc1,-10,1,/,3,12
CCN(CC)C(=O)c1[nH]cnc1C(=O)N[C@H](C)c1ccccc1,-3,-3,/,4,21
CCN=c1scc(-c2ccc(F)cc2)n1/N=C/c1ccccn1,4,-5,-13,1,45*
O=C(/C=C/c1ccc(Br)cc1)c1ccc(NC2=NCCCS2)cc1,8,7,-16,-11,83*
O=C(Nc1ccc(Cl)c(Cl)c1)Nc1ccon1,1,0,/,-8,46*
Fc1ccc(CSc2nsc(SCc3ccc(F)cc3)n2)cc1,-2,10,-9,4,1
C(=N\N1CCN(Cc2ccccc2)CC1)/c1ccccc1,-11,9,/,0,-2
Cc1[nH]c2ccccc2c1N=Nc1ccccc1F,5,2,7,0,33
CCOc1cccc2cc(C(=O)N3CCc4ccccc43)c(=O)oc12,-4,-7,-9,3,47*
SMILES,NOD2-RIPK2 inh,TLR9-MyD88 inh,TLR4-MyD88 BLA,MT1-MMP act inh,SKN-1 block
CCn1c(SCC(=O)NC2CCCCC2)nnc1-c1cc2cccc(OC)c2o1,-10,3,-2,2,45*
Nc1cccc2c1C(=O)c1ccc(Cl)cc1C2=O,5,1,/,11,46*
O=[N+]([O-])c1cccc(C2CC(c3ccccc3)=NN2c2ccccc2)c1 (stereo not drawn),4,7,/,2,1
CC(C)c1ccc(N(CC(=O)Nc2ccc(S(=O)(=O)N3CCOCC3)cc2)S(C)(=O)=O)cc1,1,-1,8,4,40*
CCOC(=O)c1ccc(N=Nc2c(C)c(C#N)c(O)[nH]c2=O)cc1,-1,5,0,1,41*
CCCCn1cnc2sc(-c3ccccc3)cc2c1=O,3,-6,-2,3,18
FC(F)(F)c1cc(C(F)(F)F)c2ccc(N3CCN(c4ccc(Cl)cc4)CC3)nc2n1,-6,-3,-16,5,13
Cc1ccc(C(=O)C(C)Oc2ccc3ccc(=O)oc3c2)cc1 (stereo not drawn),4,-11,/,-2,12
N#C/C(=N\Nc1ccc([N+](=O)[O-])cc1)C(N)=S,0,-8,/,49,39*
CC1(C(=O)NCc2ccccc2)CN(S(C)(=O)=O)CC(=O)N1Cc1cccc(C(F)(F)F)c1 (stereo not drawn),-1,/,/,5,7
CN(C)CC(CCC(CN(C)C)C(=O)c1ccccc1)C(=O)c1ccccc1 (stereo not drawn),60*,14,/,9,-12
O=C1CCCN1Cc1ccccc1,-7,0,/,4,16
OCc1cccc(-c2csc(C(O)(c3ccccc3)C(F)(F)F)n2)c1 (stereo not drawn),-10,/,/,1,35*
Cc1cc(OCc2cccc(Cl)c2)c(C)cc1CN1CCOCC1,-8,-4,-15,-2,72*
O=[N+]([O-])c1ccc(/C=C/C2=NN(c3ccccc3)C(c3ccco3)C2)o1 (stereo not drawn),1,0,4,-32,33*
O=[N+]([O-])c1cccc(-c2csc(Nc3ccccc3)n2)c1,-12,-6,-4,-1,35*
CC(=O)N1/C(=C/c2ccc(N(C)C)cc2)C(=O)c2ccccc21,9,7,2,6,35*
O=C(O)CSc1nnc(SCc2cccc3ccccc23)s1,-5,4,-2,-4,-10
COn1c(-c2ccc(Cl)cc2)nc2ccc(Cl)cc21,-8,11,-16,2,87*
COC(=O)c1cccc(-n2cnnn2)c1,4,-5,-7,1,6
Nc1ccc(CSc2ccc(Cl)cc2)c(Cl)c1,7,-6,/,4,45*
COC(=O)[C@]1(C)N[C@H](CN(C)C(=O)C2CCCCC2)[C@@H]2C(=O)N(C)C(=O)[C@@H]21,4,2,/,2,-24
Cc1c(C#N)c(O)n(C)c(=O)c1N=Nc1ccc(S(N)(=O)=O)cc1,1,-9,0,6,17
CC(C)c1ccc(C(=O)COC(=O)C(O)c2ccccc2)cc1 (stereo not drawn),2,8,/,2,-3
CCCCn1c2nc3ccccc3nc2c2c(=N)oc(C)nc21,-5,2,/,-11,14
CCc1nnc(NC(=O)c2cc(-c3ccccn3)nc3ccc(Br)cc23)s1,-14,-2,/,15,10

# High-throughput results (PubChem BioAssay)
